Measurements: ChEMBL document CHEMBL3616436, “Synthesis, cytotoxicity and antimicrobial activity of thiourea derivatives incorporating 3-(trifluoromethyl)phenyl moiety” (Eur J Med Chem, 2015)
≈ marks a conversion by molar mass, not a printed value. Calls of active or inactive are those of the source. The calls are words filed in the database; no cut-off is given here.

Experiments:
[1] = system: Coxsackievirus B5; assay: Antiviral activity against Human coxsackievirus B5 ATCC VR-29 infected in African green monkey Vero 76 cells assessed as reduction of virus-plaque formation after 3 days by crystal violet staining; assay type: functional, organism-based; settings: Enterovirus B, ATCC VR-29, Vero, 72 h
How it was run: (§1)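 Plaque reduction: Vero-76 at 2x10^5 cells/well grown to confluent monolayers, infected 2 h at 50–100 PFU/well; after removing unadsorbed virus, overlay of D-MEM, 1% inactivated FBS, 0.75% methylcellulose with or without serial compound dilutions; 3 days at 37°C, fixed and stained with crystal violet in 50% ethanol, plaques counted; EC50 by linear regression.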

[2] = system: Human alphaherpesvirus 1; assay: Antiviral activity against Human herpesvirus 1 KOS ATCC VR-1493 infected in African green monkey Vero 76 cells assessed as reduction of virus-plaque formation after 3 days by crystal violet staining; assay type: functional, organism-based; settings: Human alphaherpesvirus 1, KOS ATCC VR1493, Vero, 72 h; how it was run: as §1
[3] = system: Enterococcus faecalis; assay: Antimicrobial activity against Enterococcus faecalis ATCC 29212 at 400 ug after 18 hrs by disc-diffusion method; assay type: functional; settings: ATCC 29212, 18 h, read-out: IZ
How it was run: (§2)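 Disc diffusion on Mueller-Hinton II agar per CLSI; 9 mm paper discs loaded with 400 µg compound from DMSO solution, dried, placed on agar; growth inhibition zone diameter read after 18 h at 35°C.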

[4] = Cytotoxicity against African green monkey Vero 76 cells assessed as cell viability after 48 to 96 hrs by crystal violet staining; assay type: cell-based; settings: chlorocebus sabaeus
[5] = system: Staphylococcus epidermidis; assay: Antimicrobial activity against Staphylococcus epidermidis ATCC 35984 at 400 ug after 18 hrs by disc-diffusion method; assay type: functional; settings: ATCC 35984, 18 h, read-out: IZ; how it was run: as §2
[6] = system: Mycobacterium tuberculosis; assay: Antimycobacterial activity against drug-sensitive Mycobacterium tuberculosis Spec. 192; assay type: functional
How it was run: (§3)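 Classical test-tube successive-dilution method in Youmans' modification of Proskauer and Beck liquid medium with 10% bovine serum. Inoculum came from 14-day cultures. DMSO stock was 10 mg/mL, diluted geometrically in medium. Tubes were incubated at 37 °C. Concentrations tested were 3.1, 6.2, 12.5, 25, 50 and 100 µg/ml. MIC is the minimum concentration inhibiting growth relative to compound-free tubes.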

[7] = system: Enterococcus hirae; assay: Antimicrobial activity against Enterococcus hirae ATCC 10541 at 400 ug after 18 hrs by disc-diffusion method; assay type: functional; how it was run: as §2
[8] = system: Mammalian orthoreovirus 1; assay: Antiviral activity against Reovirus type-1 ATCC VR-214 infected in BHK cells assessed as protection against virus-induced cytopathogenicity after 3 to 4 days by MTT assay; assay type: functional, cell-based; settings: Mammalian orthoreovirus 1, ATCC VR-214, BHK
How it was run: (§4)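 Cells seeded in 96-well plates (BHK 5x10^4, MDBK 3x10^4 cells/well), grown overnight to confluence, infected at m.o.i. 0.01 (BHK for Reo-1, MDBK for BVDV); serial compound dilutions in maintenance medium with 0.5% inactivated FBS added after 1 h; viability by MTT after 3–4 days at 37°C; EC50 for 50% protection by linear regression.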

[9] = system: Bacillus subtilis; assay: Antimicrobial activity against Bacillus subtilis ATCC 6633 at 400 ug after 18 hrs by disc-diffusion method; assay type: functional; settings: ATCC 6633, 18 h, read-out: IZ; how it was run: as §2
[10] = system: Staphylococcus aureus; assay: Antimicrobial activity against Staphylococcus aureus ATCC 25923 at 400 ug after 18 hrs by disc-diffusion method; assay type: functional; settings: ATCC 25923, 18 h, read-out: IZ; how it was run: as §2
[11] = Antiviral activity against Bovine viral diarrhea virus 1-NADL ATCC VR-534 infected in MDBK cells assessed as protection against virus-induced cytopathogenicity after 3 to 4 days by MTT assay; assay type: functional, cell-based; settings: Bovine viral diarrhea virus isolates and strains, ATCC VR-534, MDBK; how it was run: as §4
[12] = system: Staphylococcus aureus; assay: Antimicrobial activity against Staphylococcus aureus NCTC 4163 after 18 hrs by twofold serial microdilution method; assay type: functional; settings: NCTC 4163, 18 h
[13] = system: Yellow fever virus; assay: Antiviral activity against Yellow fever virus 17D infected in BHK cells assessed as protection against virus-induced cytopathogenicity after 3 to 4 days by MTT assay; assay type: functional, cell-based
[14] = system: Staphylococcus aureus; assay: Antimicrobial activity against Staphylococcus aureus NCTC 4163 at 400 ug after 18 hrs by disc-diffusion method; assay type: functional; settings: NCTC 4163, 18 h, read-out: IZ; how it was run: as §2
[15] = Cytotoxicity against human MT4 cells; assay type: cell-based
[16] = system: Vesicular stomatitis virus; assay: Antiviral activity against Vesicular stomatitis virus ATCC VR 1540 infected in African green monkey Vero 76 cells assessed as reduction of virus-plaque formation after 2 days by crystal violet staining; assay type: functional, organism-based; settings: ATCC VR 1540, Vero, 48 h
[17] = system: Mycobacterium tuberculosis; assay: Antimycobacterial activity against Mycobacterium tuberculosis H37Rv ATCC 25618; assay type: functional; how it was run: as §3
[18] = system: Staphylococcus epidermidis; assay: Antimicrobial activity against Staphylococcus epidermidis ATCC 12228 after 18 hrs by twofold serial microdilution method; assay type: functional; settings: ATCC 12228, 18 h
[19] = system: Micrococcus luteus; assay: Antimicrobial activity against Micrococcus luteus ATCC 9341 at 400 ug after 18 hrs by disc-diffusion method; assay type: functional; settings: ATCC 9341, 18 h, read-out: IZ; how it was run: as §2
[20] = system: Staphylococcus aureus; assay: Antimicrobial activity against Staphylococcus aureus ATCC 6538 at 400 ug after 18 hrs by disc-diffusion method; assay type: functional; settings: ATCC 6538, 18 h, read-out: IZ; how it was run: as §2
[21] = system: Proteus vulgaris; assay: Antimicrobial activity against Proteus vulgaris NCTC 4635 at 400 ug after 18 hrs by disc-diffusion method; assay type: functional; how it was run: as §2
[22] = system: Bacillus cereus; assay: Antimicrobial activity against Bacillus cereus ATCC 11778 at 400 ug after 18 hrs by disc-diffusion method; assay type: functional; settings: ATCC 11778, 18 h, read-out: IZ; how it was run: as §2
[23] = system: Vaccinia virus; assay: Antiviral activity against Human Vaccinia virus ATCC VR-1549 infected in African green monkey Vero 76 cells assessed as reduction of virus-plaque formation after 3 days by crystal violet staining; assay type: functional, organism-based; settings: Orthopoxvirus vaccinia, ATCC VR-1549, Vero, 72 h
[24] = system: Staphylococcus aureus; assay: Antimicrobial activity against Staphylococcus aureus ATCC 29213 at 400 ug after 18 hrs by disc-diffusion method; assay type: functional; settings: ATCC 29213, 18 h, read-out: IZ; how it was run: as §2
[25] = system: Staphylococcus epidermidis; assay: Antimicrobial activity against Staphylococcus epidermidis ATCC 12228 at 400 ug after 18 hrs by disc-diffusion method; assay type: functional; settings: ATCC 12228, 18 h, read-out: IZ; how it was run: as §2
[26] = system: Micrococcus luteus; assay: Antimicrobial activity against Micrococcus luteus ATCC 10240 at 400 ug after 18 hrs by disc-diffusion method; assay type: functional; settings: ATCC 10240, 18 h, read-out: IZ; how it was run: as §2
[27] = system: Staphylococcus aureus; assay: Antimicrobial activity against Staphylococcus aureus ATCC 29213 after 18 hrs by twofold serial microdilution method; assay type: functional; settings: ATCC 29213, 18 h
[28] = system: Staphylococcus epidermidis; assay: Antimicrobial activity against Staphylococcus epidermidis ATCC 35984 after 18 hrs by twofold serial microdilution method; assay type: functional; settings: ATCC 35984, 18 h
[29] = system: Staphylococcus aureus; assay: Antimicrobial activity against Staphylococcus aureus ATCC 25923 after 18 hrs by twofold serial microdilution method; assay type: functional; settings: ATCC 25923, 18 h
[30] = system: Human immunodeficiency virus 1; assay: Antiviral activity against HIV1 3B infected in human MT4 cells assessed as protection against virus-induced cytopathogenicity by MTT assay; assay type: functional, organism-based; settings: Human immunodeficiency virus 1, 3B
[31] = Cytotoxicity against BHK cells assessed as cell viability after 48 to 96 hrs by MTT assay; assay type: cell-based, Mesocricetus auratus; settings: hamster
[32] = Cytotoxicity against bovine MDBK cells assessed as cell viability after 48 to 96 hrs by MTT assay; assay type: cell-based, Bos taurus; settings: cattle
[33] = system: Staphylococcus aureus; assay: Antimicrobial activity against Staphylococcus aureus ATCC 6538 after 18 hrs by twofold serial microdilution method; assay type: functional; settings: ATCC 6538, 18 h
[34] = system: Poliovirus 1; assay: Antiviral activity against Poliovirus type 1 ATCC VR-1562 infected in African green monkey Vero 76 cells assessed as reduction of virus-plaque formation after 2 days by crystal violet staining; assay type: functional, organism-based; settings: Enterovirus C, ATCC VR-1562, Vero, 48 h

SMILES	EC50 [1]	EC50 [2]	zone of inhibition at 400 µg/disc [3]	CC50 [4]	zone of inhibition at 400 µg/disc [5]	MIC [6]	EC50 [8]	zone of inhibition at 400 µg/disc [9]	zone of inhibition at 400 µg/disc [10]	EC50 [11]	MIC [12]	EC50 [13]	zone of inhibition at 400 µg/disc [14]	CC50 [15]	EC50 [16]	MIC [17]	MIC [18]	zone of inhibition at 400 µg/disc [19]	zone of inhibition at 400 µg/disc [20]	inhibition zone (IZ) [21]	further results
FC(F)(F)c1cccc(NC(=S)NCc2ccco2)c1	> 50 µM	> 50 µM	0 mm	50 µM	13 mm	> 100 µg/mL	> 48 µM	15 mm	14 mm	> 100 µM	256 µg/mL (≈ 852 µM)	> 48 µM	14 mm	43 µM	> 50 µM	> 100 µg/mL	256 µg/mL (≈ 852 µM)	13 mm	14 mm	inactive	zone of inhibition at 400 µg/disc ([7]; ATCC 10541, 18 h, read-out: IZ): 13 mm; zone of inhibition at 400 µg/disc [22]: 13 mm; EC50 [23]: > 50 µM; zone of inhibition at 400 µg/disc [24]: 19 mm; zone of inhibition at 400 µg/disc [25]: 12 mm; zone of inhibition at 400 µg/disc [26]: 13 mm; MIC [27]: 256 µg/mL (≈ 852 µM); MIC [28]: 512 µg/mL (≈ 1700 µM); MIC [29]: 256 µg/mL (≈ 852 µM); EC50 [30]: > 43 µM; CC50 [31]: 48 µM; CC50 [32]: > 100 µM; MIC [33]: 256 µg/mL (≈ 852 µM); EC50 [34]: > 50 µM
O=C(NC(=S)Nc1cccc(C(F)(F)F)c1)c1ccccc1	> 100 µM	> 100 µM	12 mm	> 100 µM	16 mm	> 100 µg/mL	> 100 µM	17 mm	17 mm	> 100 µM	32 µg/mL (≈ 98.7 µM)	> 100 µM	17 mm	> 100 µM	> 100 µM	> 100 µg/mL	64 µg/mL (≈ 197 µM)	17 mm	17 mm	inactive	inhibition zone (IZ) [7]: inactive; zone of inhibition at 400 µg/disc [22]: 14 mm; EC50 [23]: > 100 µM; zone of inhibition at 400 µg/disc [24]: 17 mm; zone of inhibition at 400 µg/disc [25]: 17 mm; zone of inhibition at 400 µg/disc [26]: 19 mm; MIC [27]: 32 µg/mL (≈ 98.7 µM); MIC [28]: 64 µg/mL (≈ 197 µM); MIC [29]: 32 µg/mL (≈ 98.7 µM); EC50 [30]: > 100 µM; CC50 [31]: > 100 µM; CC50 [32]: > 100 µM; MIC [33]: 32 µg/mL (≈ 98.7 µM); EC50 [34]: > 100 µM
